pIC50: −log10 of the molar value.
Columns and labels:
Conditions in all cases: Homo sapiens
[1] = test system: HCC 2998; test: Growth inhibition in HCC2998 cells; format: functional
[2] = Cytotoxicity against KB-3-1 cell line; format: cell-based
How it was run: (§1)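 Log-phase cells were diluted to 20 000–30 000 cells/mL, seeded, and left to attach overnight. They were then exposed to compounds at 10^–5–10^–12 M for 72 h at 37 °C in 5% CO2. Viable cells were measured by MTT, with absorbance read at 595 nm. Each compound ran in triplicate in at least three independent assays. IC50 came from nonlinear regression, and average values were reported.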

[3] = test system: RXF 393; test: Growth inhibition in RXF393 cells; format: functional
[4] = test system: HOP-62; test: Growth inhibition in HOP62 cells; format: functional
[5] = test system: TK-10; test: Growth inhibition in TK10 cells; format: functional
[6] = test system: NCI/ADR-RES; test: Growth inhibition in NCI/ADR-RES cells; format: functional
[7] = test system: NCI-H23; test: Growth inhibition in NCI-H23 cells; format: functional
[8] = test system: HeLa; test: Cytotoxicity against HeLa cell line; format: cell-based; how it was run: as §1
[9] = test system: SF-539; test: Growth inhibition in SF539 cells; format: functional
[10] = test system: SNB-75; test: Growth inhibition in SNB75 cells; format: functional
[11] = test system: SK-MEL-5; test: Growth inhibition in SK-MEL-5 cells; format: functional
[12] = test system: SF-268; test: Growth inhibition in SF268 cells; format: functional
[13] = test system: BT-549; test: Growth inhibition in BT549 cells; format: functional
[14] = test system: DU-145; test: Growth inhibition in DU145 cells; format: functional
[15] = test system: EKVX; test: Growth inhibition in EKVX cells; format: functional
[16] = Growth inhibition in HCC116 cells; format: functional
[17] = test system: IGROV-1; test: Growth inhibition in IGROV1 cells; format: functional
[18] = test system: MCF7; test: Growth inhibition in MCF7 cells; format: functional
[19] = test system: NCI-H226; test: Growth inhibition in NCI-H226 cells; format: functional
[20] = test system: HOP-92; test: Growth inhibition in HOP92 cells; format: functional
[21] = test system: SK-OV-3; test: Growth inhibition in SKOV3 cells; format: functional
[22] = test system: U-251; test: Growth inhibition in U251cells; format: functional
[23] = test system: KM12; test: Growth inhibition in KM12 cells; format: functional
[24] = test system: NCI-H322M; test: Growth inhibition in NCI-H322M cells; format: functional
[25] = test system: NCI-H460; test: Growth inhibition in NCI-H460 cells; format: functional
[26] = test system: OVCAR-8; test: Growth inhibition in OVCAR8 cells; format: functional
[27] = test system: A549; test: Growth inhibition in A549 cells; format: functional
[28] = test system: M14; test: Growth inhibition in M14 cells; format: functional
[29] = test system: OVCAR-4; test: Growth inhibition in OVCAR4 cells; format: functional
[30] = test system: HT-29; test: Growth inhibition in HT29 cells; format: functional
[31] = test system: HL-60; test: Growth inhibition in HL60 cells; format: functional
[32] = test system: OVCAR-5; test: Growth inhibition in OVCAR5 cells; format: functional
[33] = test system: PC-3; test: Growth inhibition in PC3 cells; format: functional
[34] = Growth inhibition in HS 578T cells; format: functional
[35] = test system: 786-0; test: Growth inhibition in 786-0 cells; format: functional
[36] = test system: T47D; test: Growth inhibition in T47D cells; format: functional
[37] = test system: UACC-62; test: Growth inhibition in UACC62 cells; format: functional
[38] = test system: SF-295; test: Growth inhibition in SF295 cells; format: functional
[39] = test system: MDA-MB-435; test: Growth inhibition in MDA-MB-435 cells; format: functional
[40] = test system: LOX IMVI; test: Growth inhibition in LOX IMVI cells; format: functional
[41] = test system: UO-31; test: Growth inhibition in UO31 cells; format: functional
[42] = test system: A498; test: Growth inhibition in A498 cells; format: functional
[43] = test system: CCRF-CEM; test: Growth inhibition in CCRF-CEM cells; format: functional
[44] = test system: UACC-257; test: Growth inhibition in UACC257 cells; format: functional
[45] = test system: ZR-75-1; test: Cytotoxicity against ZR-75-1 cell line; format: cell-based; how it was run: as §1
[46] = test system: HCT-116; test: Cytotoxicity against HCT116 cell line; format: cell-based; how it was run: as §1
[47] = test system: SN12C; test: Growth inhibition in SN12C cells; format: functional
[48] = test system: ACHN; test: Growth inhibition in ACHN cells; format: functional
[49] = Growth inhibition in HCC15 cells; format: functional
[50] = test system: COLO 205; test: Growth inhibition in COLO205 cells; format: functional
[51] = test system: OVCAR-3; test: Growth inhibition in OVCAR-3 cells; format: functional
[52] = test system: SK-MEL-28; test: Growth inhibition in SK-MEL-28 cells; format: functional
[53] = test system: NCI-H522; test: Growth inhibition in NCI-H522 cells; format: functional
[54] = test system: SW-620; test: Growth inhibition in SW620 cells; format: functional
[55] = test system: K562; test: Growth inhibition in K562 cells; format: functional
[56] = test system: SNB-19; test: Growth inhibition in SNB19 cells; format: functional
[57] = Cytotoxicity against P-glycoprotein-overexpressing KB-V1 cell line; format: cell-based; how it was run: as §1
[58] = test system: CAKI-1; test: Growth inhibition in CAK1-1 cells; format: functional
[59] = Growth inhibition in MDA-MB-231/ATCC cells; format: functional

In the case of COc1ccc(-n2cnnc2-c2cc(OC)c(OC)c(OC)c2)cc1F, the GI50 [1] was 0.631 µM, the pIC50 [2] was 6.40 and the GI50 [3] was 1.7 µM. The GI50 [4] was 2.04 µM, the GI50 [5] was > 100 µM and the GI50 [6] was 2 µM. It also gave a GI50 [7] of 2.24 µM, a pIC50 [8] of 6.76 and a GI50 [9] of 3.89 µM. For the same molecule, the GI50 [10] was 3.02 µM, the GI50 [11] was 2.57 µM and the GI50 [12] was 9.33 µM. It also gave a GI50 [13] of 9.33 µM, a GI50 [14] of 4.79 µM and a GI50 [15] of 89.1 µM. The GI50 [16] was 3.02 µM, the GI50 [17] was 4.9 µM and the GI50 [18] was 1 µM. The GI50 [19] was 7.08 µM, the GI50 [20] was 5.37 µM and the GI50 [21] was 8.32 µM. It also gave a GI50 [22] of 5.13 µM, a GI50 [23] of 1.45 µM and a GI50 [24] of 8.13 µM. It also gave a GI50 [25] of 3.16 µM, a GI50 [26] of 6.31 µM and a GI50 [27] of 12 µM. The GI50 [28] was 2.24 µM, the GI50 [29] was 5.25 µM and the GI50 [30] was 3.16 µM. It also gave a GI50 [31] of 6.03 µM, a GI50 [32] of 5.62 µM and a GI50 [33] of 3.02 µM. For the same molecule, the GI50 [34] was 6.46 µM, the GI50 [35] was 3.16 µM and the GI50 [36] was > 100 µM. The GI50 [37] was 3.63 µM, the GI50 [38] was 1.86 µM and the GI50 [39] was 0.331 µM. It also gave a GI50 [40] of 5.13 µM, a GI50 [41] of 17.8 µM and a GI50 [42] of 8.13 µM. The GI50 [43] was 2.57 µM, the GI50 [44] was > 100 µM and the pIC50 [45] was 6.44. It also gave a pIC50 [46] of 6.44, a GI50 [47] of 4.68 µM and a GI50 [48] of 5.62 µM. For the same molecule, the GI50 [49] was 1.66 µM, the GI50 [50] was 3.98 µM and the GI50 [51] was 2.09 µM. It also gave a GI50 [52] of 39.8 µM, a GI50 [53] of 4.57 µM and a GI50 [54] of 4.07 µM. The GI50 [55] was 0.759 µM, the GI50 [56] was 6.31 µM and the pIC50 [57] was 5.83. It also gave a GI50 [58] of 2.95 µM and a GI50 [59] of 6.46 µM.

Source: ChEMBL document CHEMBL1141374 (J Med Chem, 2007)
